Experimental data: ChEMBL document CHEMBL2401735, “Synthesis and cytotoxicity of novel (thiazol-2-yl)hydrazine derivatives as promising anti-Candida agents” (Eur J Med Chem, 2013)
In brackets after ≈: the same amount, converted by molar mass.

Assays:
[Candida] sake = Anticandida activity against Candida sake clinical isolate assessed as growth inhibition after 24 hrs by broth microdilution method; assay type: functional; conditions: Fermentozyma sake
Procedure, shortened: (§1)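 Clinical Candida isolates subcultured for purity and optimal growth before testing; compounds dissolved in DMSO. Broth microdilution per NCCLS in Sabouraud dextrose broth, serial dilutions, inoculum about 10³/mL, with growth control and medium-only control; 24 h incubation at 37 °C. MIC is the lowest concentration giving complete visible inhibition.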

Candida parapsilosis = test: Anticandida activity against Candida parapsilosis clinical isolate assessed as growth inhibition after 24 hrs by broth microdilution method; assay type: functional; conditions: Lodderomyces parapsilosis; procedure, shortened: as §1
Pichia kudriavzevii = test: Anticandida activity against Candida krusei clinical isolate assessed as growth inhibition after 24 hrs by broth microdilution method; assay type: functional; procedure, shortened: as §1
Candida tropicalis = test: Anticandida activity against Candida tropicalis clinical isolate assessed as growth inhibition after 24 hrs by broth microdilution method; assay type: functional; procedure, shortened: as §1
Nakaseomyces glabratus = test: Anticandida activity against Candida glabrata clinical isolate assessed as growth inhibition after 24 hrs by broth microdilution method; assay type: functional; procedure, shortened: as §1
Candida albicans = test: Anticandida activity against Candida albicans clinical isolate assessed as growth inhibition after 24 hrs by broth microdilution method; assay type: functional; procedure, shortened: as §1
Klebsiella oxytoca = test: Antibacterial activity against Klebsiella oxytoca assessed as growth inhibition after 18 to 22 hrs by broth microdilution method; assay type: functional
Procedure, shortened: (§2)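 Bacterial isolates subcultured for purity, identified conventionally. Broth microdilution per NCCLS in Mueller-Hinton II broth; plates with growth control (no compound) and medium-only control, incubated 18-22 h at 35 °C. MIC taken as lowest concentration giving complete growth inhibition by unaided eye.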

Proteus mirabilis = test: Antibacterial activity against Proteus mirabilis assessed as growth inhibition after 18 to 22 hrs by broth microdilution method; assay type: functional; procedure, shortened: as §2
Enterobacter sp. = test: Antibacterial activity against Enterobacter spp. assessed as growth inhibition after 18 to 22 hrs by broth microdilution method; assay type: functional; procedure, shortened: as §2
Escherichia coli = test: Antibacterial activity against Escherichia coli assessed as growth inhibition after 18 to 22 hrs by broth microdilution method; assay type: functional; procedure, shortened: as §2
Enterococcus faecalis = test: Antibacterial activity against […] assessed as growth inhibition after 18 to 22 hrs by broth microdilution method; assay type: functional; procedure, shortened: as §2
Staphylococcus warneri = test: Antibacterial activity against Staphylococcus warneri assessed as growth inhibition after 18 to 22 hrs by broth microdilution method; assay type: functional; procedure, shortened: as §2
Staphylococcus aureus = test: Antibacterial activity against Staphylococcus aureus assessed as growth inhibition after 18 to 22 hrs by broth microdilution method; assay type: functional; procedure, shortened: as §2
[1] = test system: Streptococcus alpha-hemolyticus; test: Antibacterial activity against Streptococcus alpha-hemolyticus assessed as growth inhibition after 18 to 22 hrs by broth microdilution method

SMILES	MIC ([Candida] sake) [µg/mL]	MIC (Candida parapsilosis) [µg/mL]	MIC (Pichia kudriavzevii) [µg/mL]	MIC (Candida tropicalis) [µg/mL]	MIC (Nakaseomyces glabratus) [µg/mL]	MIC (Candida albicans) [µg/mL]	MIC (Klebsiella oxytoca) [µg/mL]	MIC (Proteus mirabilis) [µg/mL]	MIC (Enterobacter sp.) [µg/mL]	MIC (Escherichia coli) [µg/mL]	MIC (Enterococcus faecalis) [µg/mL]	MIC (Staphylococcus warneri) [µg/mL]	MIC (Staphylococcus aureus) [µg/mL]	MIC [1] [µg/mL]
CCCCC/C(C)=N/Nc1nc(-c2ccc(Cl)cc2Cl)cs1	16 (≈ 44.9 µM)	16 (≈ 44.9 µM)	4 (≈ 11.2 µM)	4 (≈ 11.2 µM)	2 (≈ 5.61 µM)	2 (≈ 5.61 µM)	> 256	> 256	> 256	> 256	> 256	> 256	> 256	> 256
C/C(CC(C)C)=N\Nc1nc(-c2ccc(Cl)cc2Cl)cs1	256 (≈ 748 µM)	256 (≈ 748 µM)	256 (≈ 748 µM)	256 (≈ 748 µM)	128 (≈ 374 µM)	256 (≈ 748 µM)	> 256	> 256	> 256	> 256	> 256	> 256	> 256	> 256
C=CCC/C(C)=N/Nc1nc(-c2ccc(Cl)cc2Cl)cs1	256 (≈ 752 µM)	256 (≈ 752 µM)	8 (≈ 23.5 µM)	8 (≈ 23.5 µM)	4 (≈ 11.8 µM)	2 (≈ 5.88 µM)	> 256	> 256	> 256	> 256	> 256	> 256	> 256	> 256
CCCC/C(CC)=N/Nc1nc(-c2ccc(Cl)cc2Cl)cs1	8 (≈ 22.5 µM)	8 (≈ 22.5 µM)	4 (≈ 11.2 µM)	4 (≈ 11.2 µM)	4 (≈ 11.2 µM)	2 (≈ 5.61 µM)	> 256	> 256	> 256	> 256	> 256	> 256	> 256	> 256
CCCCCC/C(C)=N/Nc1nc(-c2ccc(Cl)cc2Cl)cs1	32 (≈ 86.4 µM)	32 (≈ 86.4 µM)	4 (≈ 10.8 µM)	4 (≈ 10.8 µM)	4 (≈ 10.8 µM)	2 (≈ 5.4 µM)	> 256	> 256	> 256	> 256	> 256	> 256	> 256	> 256
COc1ccc(-c2csc(NN=C(C)C)n2)c(OC)c1	256 (≈ 879 µM)	256 (≈ 879 µM)	256 (≈ 879 µM)	256 (≈ 879 µM)	128 (≈ 439 µM)	128 (≈ 439 µM)	> 256	> 256	> 256	> 256	> 256	> 256	> 256	> 256
CC/C(C)=N/Nc1nc(-c2ccc(OC)cc2OC)cs1	256 (≈ 838 µM)	256 (≈ 838 µM)	256 (≈ 838 µM)	256 (≈ 838 µM)	128 (≈ 419 µM)	64 (≈ 210 µM)	> 256	> 256	> 256	> 256	> 256	> 256	> 256	> 256
CCC/C(C)=N/Nc1nc(-c2ccc(OC)cc2OC)cs1	256 (≈ 801 µM)	256 (≈ 801 µM)	256 (≈ 801 µM)	256 (≈ 801 µM)	128 (≈ 401 µM)	128 (≈ 401 µM)	> 256	> 256	> 256	> 256	> 256	> 256	> 256	> 256
CCC(CC)=NNc1nc(-c2ccc(OC)cc2OC)cs1	256 (≈ 801 µM)	256 (≈ 801 µM)	256 (≈ 801 µM)	256 (≈ 801 µM)	128 (≈ 401 µM)	128 (≈ 401 µM)	> 256	> 256	> 256	> 256	> 256	> 256	> 256	> 256
COc1ccc(-c2csc(N/N=C(\C)CC(C)C)n2)c(OC)c1	256 (≈ 768 µM)	256 (≈ 768 µM)	256 (≈ 768 µM)	256 (≈ 768 µM)	128 (≈ 384 µM)	128 (≈ 384 µM)	> 256	> 256	> 256	> 256	> 256	> 256	> 256	> 256
C=CCC/C(C)=N/Nc1nc(-c2ccc(OC)cc2OC)cs1	256 (≈ 772 µM)	256 (≈ 772 µM)	256 (≈ 772 µM)	256 (≈ 772 µM)	128 (≈ 386 µM)	64 (≈ 193 µM)	> 256	> 256	> 256	> 256	> 256	> 256	> 256	> 256
CCCCC/C(C)=N/Nc1nc(-c2ccc(OC)cc2OC)cs1	256 (≈ 737 µM)	256 (≈ 737 µM)	256 (≈ 737 µM)	256 (≈ 737 µM)	128 (≈ 368 µM)	64 (≈ 184 µM)	> 256	> 256	> 256	> 256	> 256	> 256	> 256	> 256
CCCC/C(CC)=N/Nc1nc(-c2ccc(OC)cc2OC)cs1	256 (≈ 737 µM)	256 (≈ 737 µM)	256 (≈ 737 µM)	256 (≈ 737 µM)	128 (≈ 368 µM)	128 (≈ 368 µM)	> 256	> 256	> 256	> 256	> 256	> 256	> 256	> 256
CCCCCC/C(C)=N/Nc1nc(-c2ccc(OC)cc2OC)cs1	256 (≈ 708 µM)	256 (≈ 708 µM)	256 (≈ 708 µM)	256 (≈ 708 µM)	64 (≈ 177 µM)	64 (≈ 177 µM)	> 256	> 256	> 256	> 256	> 256	> 256	> 256	> 256
COc1ccc(-c2csc(N/N=C(\C)C3CCCCC3)n2)c(OC)c1	256 (≈ 712 µM)	256 (≈ 712 µM)	256 (≈ 712 µM)	256 (≈ 712 µM)	64 (≈ 178 µM)	64 (≈ 178 µM)	> 256	> 256	> 256	> 256	> 256	> 256	> 256	> 256
COc1ccc(-c2csc(NN=C3CCCCCCC3)n2)c(OC)c1	256 (≈ 712 µM)	256 (≈ 712 µM)	256 (≈ 712 µM)	256 (≈ 712 µM)	256 (≈ 712 µM)	64 (≈ 178 µM)	> 256	> 256	> 256	> 256	> 256	> 256	> 256	> 256
CC(C)=NNc1nc(-c2ccc(Cl)cc2Cl)cs1	8 (≈ 26.6 µM)	8 (≈ 26.6 µM)	8 (≈ 26.6 µM)	4 (≈ 13.3 µM)	2 (≈ 6.66 µM)	2 (≈ 6.66 µM)	> 256	> 256	> 256	> 256	> 256	> 256	> 256	> 256
CC/C(C)=N/Nc1nc(-c2ccc(Cl)cc2Cl)cs1	8 (≈ 25.5 µM)	8 (≈ 25.5 µM)	8 (≈ 25.5 µM)	4 (≈ 12.7 µM)	4 (≈ 12.7 µM)	2 (≈ 6.36 µM)	> 256	> 256	> 256	> 256	> 256	> 256	> 256	> 256
CCC/C(C)=N/Nc1nc(-c2ccc(Cl)cc2Cl)cs1	256 (≈ 780 µM)	256 (≈ 780 µM)	256 (≈ 780 µM)	4 (≈ 12.2 µM)	2 (≈ 6.09 µM)	2 (≈ 6.09 µM)	> 256	> 256	> 256	> 256	> 256	> 256	> 256	> 256
CCC(CC)=NNc1nc(-c2ccc(Cl)cc2Cl)cs1	256 (≈ 780 µM)	256 (≈ 780 µM)	256 (≈ 780 µM)	4 (≈ 12.2 µM)	4 (≈ 12.2 µM)	0.5 (≈ 1.52 µM)	> 256	> 256	> 256	> 256	> 256	> 256	> 256	> 256
CC(C)(O/N=C(\C(=O)N[C@@H]1C(=O)N2C(C(=O)[O-])=C(C[n+]3ccccc3)CS[C@H]12)c1csc(N)n1)C(=O)O [CEFTAZIDIME]							8 (≈ 14.6 µM)	8 (≈ 14.6 µM)	8 (≈ 14.6 µM)	4 (≈ 7.32 µM)	4 (≈ 7.32 µM)	4 (≈ 7.32 µM)	2 (≈ 3.66 µM)	4 (≈ 7.32 µM)
OC(Cn1cncn1)(Cn1cncn1)c1ccc(F)cc1F [FLUCONAZOLE]	4 (≈ 13.1 µM)	4 (≈ 13.1 µM)	4 (≈ 13.1 µM)	4 (≈ 13.1 µM)	4 (≈ 13.1 µM)	4 (≈ 13.1 µM)								
COC1=CC(=O)C[C@@H](C)[C@]12Oc1c(Cl)c(OC)cc(OC)c1C2=O [GRISEOFULVIN]	8 (≈ 22.7 µM)	8 (≈ 22.7 µM)	8 (≈ 22.7 µM)	8 (≈ 22.7 µM)	4 (≈ 11.3 µM)	4 (≈ 11.3 µM)								
